Data taken from ChEMBL document CHEMBL3351885, “Putative kappa opioid heteromers as targets for developing analgesics free of adverse effects” (J Med Chem, 2014).
Active and inactive are the calls of the source.

How the values were obtained:
Mus musculus [1] = experiment: Antinociceptive effect in intracerebroventricularly dosed ICR-CD1 mouse by tail flick test; type: functional
How it was run: (§1)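 Male ICR-CD1 mice, 17−25 g. Tail-flick latency was taken before dosing and at the compound's peak time, with a 10 s cutoff. Response was expressed as %MPE = (test − control)/(10 − control) × 100. Three groups of 8−10 mice per dose-response curve, each mouse used once. ED50 with 95% CI came from nonlinear regression.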

[2] = molecular target: Opioid receptors; mu & delta (Homo sapiens) (UniProt P41143+P35372); experiment: Agonist activity at human mu-delta opioid receptor expressed in HEK293 cells assessed as induction of intracellular calcium release by FLIPR assay; type: functional, cell-based
Chain of Opioid receptors; mu & delta (Homo sapiens) (P35372 whole entry, looked up): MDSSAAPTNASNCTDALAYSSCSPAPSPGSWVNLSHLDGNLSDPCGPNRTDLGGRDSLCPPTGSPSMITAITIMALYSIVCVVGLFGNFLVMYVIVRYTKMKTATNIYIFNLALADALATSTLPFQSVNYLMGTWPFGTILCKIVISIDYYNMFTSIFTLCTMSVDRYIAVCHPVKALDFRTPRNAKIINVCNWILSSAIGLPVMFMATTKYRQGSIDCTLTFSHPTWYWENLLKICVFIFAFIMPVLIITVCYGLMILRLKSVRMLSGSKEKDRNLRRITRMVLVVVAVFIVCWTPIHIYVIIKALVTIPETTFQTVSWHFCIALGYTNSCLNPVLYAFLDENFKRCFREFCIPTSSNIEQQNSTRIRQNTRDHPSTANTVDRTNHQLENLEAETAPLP
Chain of Opioid receptors; mu & delta (Homo sapiens) (P41143 whole entry, looked up): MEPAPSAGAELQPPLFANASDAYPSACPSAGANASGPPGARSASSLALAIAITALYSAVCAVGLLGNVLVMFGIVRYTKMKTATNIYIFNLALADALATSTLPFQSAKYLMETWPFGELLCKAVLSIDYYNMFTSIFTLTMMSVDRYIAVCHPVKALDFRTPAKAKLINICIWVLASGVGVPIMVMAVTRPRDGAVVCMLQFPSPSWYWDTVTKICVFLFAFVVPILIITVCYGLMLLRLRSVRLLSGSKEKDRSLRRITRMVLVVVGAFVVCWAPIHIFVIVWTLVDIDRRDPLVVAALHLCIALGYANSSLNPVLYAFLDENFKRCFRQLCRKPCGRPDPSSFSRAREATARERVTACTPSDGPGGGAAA
How it was run: (§2)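 HEK293 cells stably carrying chimeric Δ6-Gαqi-myr, transiently transfected with one or two opioid receptor cDNAs (200 ng/20000 cells, Lipofectamine 2000). Cells were reseeded at 24 h and assayed 48 h post-transfection with a FLIPR Ca2+ kit. Fluorescence was read for 90 s after ligand addition to build concentration-response curves; mean ± SEM, n = 3−5.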

[3] = molecular target: T1, Opioid receptors; delta & kappa (Homo sapiens) (UniProt P41145+P41143); experiment: Agonist activity at human delta-kappa opioid receptor expressed in HEK293 cells assessed as induction of intracellular calcium release by FLIPR assay; type: functional, cell-based; how it was run: as §2
T1 sequence (P41143 whole entry, looked up): as above
T1 sequence (P41145 whole entry, looked up): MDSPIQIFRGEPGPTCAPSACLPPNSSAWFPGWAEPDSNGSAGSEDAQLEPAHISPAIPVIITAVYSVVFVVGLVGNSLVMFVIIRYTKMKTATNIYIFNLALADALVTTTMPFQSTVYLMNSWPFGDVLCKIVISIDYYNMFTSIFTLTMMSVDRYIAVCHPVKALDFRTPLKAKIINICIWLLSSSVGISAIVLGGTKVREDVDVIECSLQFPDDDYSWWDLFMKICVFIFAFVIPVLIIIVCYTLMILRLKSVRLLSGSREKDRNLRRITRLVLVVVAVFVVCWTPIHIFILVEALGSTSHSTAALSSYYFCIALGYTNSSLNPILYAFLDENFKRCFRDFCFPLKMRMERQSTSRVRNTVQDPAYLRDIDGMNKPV

[4] = molecular target: Delta-type opioid receptor (Homo sapiens) (UniProt P41143); experiment: Agonist activity at human delta opioid receptor expressed in HEK293 cells assessed as induction of intracellular calcium release by FLIPR assay; type: functional, cell-based; how it was run: as §2
Chain of Delta-type opioid receptor (Homo sapiens) (P41143 whole entry): as the sequence (P41143 whole entry, looked up) above

[5] = molecular target: Mu-type opioid receptor (Homo sapiens) (UniProt P35372); experiment: Agonist activity at human mu opioid receptor expressed in HEK293 cells assessed as induction of intracellular calcium release by FLIPR assay; type: functional, cell-based; how it was run: as §2
Chain of Mu-type opioid receptor (Homo sapiens) (P35372 whole entry): as the sequence (P35372 whole entry, looked up) above

Mus musculus [6] = experiment: Antinociceptive effect in intrathecally dosed ICR-CD1 mouse by tail flick test; type: functional; how it was run: as §1
Mus musculus [7] = experiment: Antinociceptive effect in intrathecally dosed ICR-CD1 mouse assessed as peak time for antinociceptive effect by tail flick test; type: functional
How it was run: (§3)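 Peak time in the mouse tail-flick test was set by measuring antinociception at 5, 10, 20, 30 and 60 min after dosing; latency cutoff 10 s; response expressed as %MPE.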

[8] = molecular target: Kappa-type opioid receptor (Homo sapiens) (UniProt P41145); experiment: Agonist activity at human kappa opioid receptor expressed in HEK293 cells assessed as induction of intracellular calcium release by FLIPR assay; type: functional, cell-based; how it was run: as §2
Chain of Kappa-type opioid receptor (Homo sapiens) (P41145 whole entry): as the sequence (P41145 whole entry, looked up) above

[9] = molecular target: T2, Opioid receptors; mu & kappa (Homo sapiens) (UniProt P41145+P35372); experiment: Agonist activity at human mu-kappa opioid receptor expressed in HEK293 cells assessed as induction of intracellular calcium release by FLIPR assay; type: functional, cell-based; how it was run: as §2
T2 sequence (P35372 whole entry, looked up): as the sequence (P35372 whole entry, looked up) above
T2 sequence (P41145 whole entry, looked up): as the sequence (P41145 whole entry, looked up) above

Mus musculus [10] = experiment: Antinociceptive effect in orally dosed ICR-CD1 mouse by tail flick test; type: functional; settings: po; how it was run: as §1
Mus musculus [11] = experiment: Antinociceptive effect in sc dosed ICR-CD1 mouse by tail flick test; type: functional; how it was run: as §1
Mus musculus [12] = experiment: Antinociceptive effect in intracerebroventricularly dosed ICR-CD1 mouse assessed as peak time for antinociceptive effect by tail flick test; type: functional; how it was run: as §3
Mus musculus [13] = experiment: Antinociceptive effect in intracerebroventricularly dosed ICR-CD1 mouse assessed as drug tolerance development measured after 25 hrs by tail flick test; type: functional, organism-based
How it was run: (§4)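 Acute tolerance: the highest (ED80−90) dose of the day-1 dose-response curve was given again 24 h later to the same mice in the tail-flick test. No significant difference between days was scored as no tolerance.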

Mus musculus [14] = experiment: Potency ratio, ratio,of ED50 for antinociceptive effect in intracerebroventricularly dosed ICR-CD1 mouse to ED50 for intrathecally dosed ICR-CD1 mouse by tail flick test; type: functional
Mus musculus [15] = experiment: Antinociceptive effect in intrathecally dosed ICR-CD1 mouse assessed as drug tolerance development measured after 25 hrs by tail flick test; type: functional, organism-based; how it was run: as §4
Mus musculus [16] = experiment: Induction of aversion in ICR-CD1 mouse at 0.1 to 1 mg/kg, sc by conditioned place preference assay; type: organism-based; set-up: dose 0.1-1 mg/kg, route subcutaneous; settings: in vivo
How it was run: (§5)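 Two-chamber place conditioning with rod versus mesh floors. Bias was taken in a 20 min free-exploration pretest, and groups were counterbalanced. Drug or vehicle (saline with 1% DMSO) was paired with one chamber and saline with the other, injected sc 20 min before 30 min confinement. Four drug and four saline sessions alternated daily. Tests of 20 min came after the 4th and 8th sessions. Score = change in CS+ time from pretest; Bonferroni t test against vehicle.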

[17] = molecular target: T2, Opioid receptors; mu & kappa (Homo sapiens); experiment: Agonist activity at human mu-kappa opioid receptor expressed in HEK293 cells assessed as induction of beta-arrestin 2 recruitment incubated for 60 mins by fluorescent microscopy; type: cell-based
How it was run: (§6)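 HEK293 cells were transiently transfected with single or paired opioid receptors, replated on chamber slides after 24 h and left overnight. Ligands in serum-free medium were applied for 60 min at 37 °C. Cells were fixed in 4% paraformaldehyde, then stained with goat anti-β-arrestin2 (1 μg/mL, 4 °C overnight), fluorescent anti-goat secondary (30 min, RT) and DAPI. A brighter membrane on fluorescence microscopy scored as recruitment.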

Mus musculus [18] = experiment: Antinociceptive effect in ICR-CD1 mouse dosed intrathecally twice on day 1 and day 2 followed by injection with same dose on day 3 by tail flick test; type: functional
Mus musculus [19] = experiment: Antinociceptive effect in intrathecally dosed ICR-CD1 mouse co-treated with delta opioid receptor antagonist NTB by tail flick test; type: functional, organism-based
Mus musculus [20] = experiment: Rewarding effect in ICR-CD1 mouse at 0.3 to 10 mg/kg, sc by conditioned place preference assay; type: functional, organism-based; how it was run: as §5
Mus musculus [21] = experiment: Rewarding effect in ICR-CD1 mouse at 0.3 to 10 mg/kg, sc in presence of naloxone by conditioned place preference assay; type: functional, organism-based
Mus musculus [22] = experiment: Ratio of antinociceptive effect in intrathecally dosed ICR-CD1 mouse in presence of 500 nmol naloxone to antinociceptive effect in intrathecally dosed ICR-CD1 mouse in absence of 500 nmol naloxone; type: functional
Mus musculus [23] = experiment: Physical dependence in ICR-CD1 mouse assessed as induction of jumps over 10 mins period at 2.5 to 10 mg/kg, sc dosed three times daily for 4 days and 10 mg/kg, sc on day 5 followed 3 hrs later by single 50 mg/kg, sc naloxone; type: organism-based; settings: in vivo
How it was run: (§7)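 Mice received sc drug three times daily for 4 days (2.5−10 mg/kg), then 10 mg/kg on day 5, with sc naloxone 3 h later. Jumps were counted over 10 min. A morphine group served as control.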

[24] = molecular target: Mu-type opioid receptor (Homo sapiens) (UniProt P35372); experiment: Agonist activity at human mu opioid receptor expressed in HEK293 cells assessed as induction of beta-arrestin 2 recruitment incubated for 60 mins by fluorescent microscopy; type: cell-based; how it was run: as §6
Mus musculus [25] = experiment: Induction of aversion in ICR-CD1 mouse at 0.3 to 10 mg/kg, sc by conditioned place preference assay; type: organism-based; set-up: dose 0.3-10 mg/kg, route subcutaneous; settings: in vivo; how it was run: as §5
Mus musculus [26] = experiment: Antinociceptive effect in intrathecally dosed ICR-CD1 mouse co-treated with mu opioid receptor antagonist beta-FNA by tail flick test; type: functional, organism-based
Mus musculus [27] = experiment: Antinociceptive effect in sc dosed ICR-CD1 mouse by tail flick test relative to morphine; type: functional
[28] = molecular target: T1, Opioid receptors; delta & kappa (Homo sapiens); experiment: Agonist activity at human kappa-delta opioid receptor expressed in HEK293 cells assessed as induction of beta-arrestin 2 recruitment incubated for 60 mins by fluorescent microscopy; type: cell-based; how it was run: as §6
[29] = molecular target: Kappa-type opioid receptor (Homo sapiens) (UniProt P41145); experiment: Agonist activity at human kappa opioid receptor expressed in HEK293 cells assessed as induction of beta-arrestin 2 recruitment incubated for 60 mins by fluorescent microscopy; type: cell-based; how it was run: as §6
Mus musculus [30] = experiment: Antinociceptive effect in intrathecally dosed ICR-CD1 mouse co-treated with kappa opioid receptor antagonist norB-NI by tail flick test; type: functional, organism-based
Mus musculus [31] = experiment: Physical dependence in ICR-CD1 mouse assessed as induction of jumps over 10 mins period at 2.5 to 10 mg/kg, sc dosed three times daily for 4 days and 10 mg/kg, sc on day 5 followed 3 hrs later by single 10 mg/kg, sc naloxone; type: organism-based; settings: in vivo; how it was run: as §7
[32] = molecular target: Delta-type opioid receptor (Homo sapiens) (UniProt P41143); experiment: Agonist activity at human delta opioid receptor expressed in HEK293 cells assessed as induction of beta-arrestin 2 recruitment incubated for 60 mins by fluorescent microscopy; type: cell-based; how it was run: as §6

SMILES | MPE (Mus musculus [1]) | Activity [2] | Activity [3] | Activity [4] | Activity [5] | MPE (Mus musculus [6]) | Time (Mus musculus [7]) | Activity [8] | Activity [9] | ED50 (Mus musculus [1]) | Time (Mus musculus [12]) | Activity (Mus musculus [13]) | Ratio ED50 (Mus musculus [14]) | ED50 (Mus musculus [6]) | Activity (Mus musculus [15]) | also measured
O=C(N[C@@H]1CC[C@@]2(O)[C@H]3Cc4ccc(O)c5c4[C@@]2(CCN3CC2CC2)[C@H]1O5)c1cc2ccccc2s1 | <60% | Active | Active | Active | Active | <60% | 20 min | Active | Active |  |  |  |  |  |  | 
CN1CC[C@]23c4c5ccc(O)c4O[C@H]2[C@@H](O)C=C[C@H]3[C@H]1C5 [MORPHINE] |  |  |  |  |  |  |  |  |  |  |  |  |  |  |  | ED50 (Mus musculus [10]): 2.51 mg/kg; ED50 (Mus musculus [11]): 7.8 mg/kg
Cn1c(C(=O)N[C@@H]2CC[C@@]3(O)[C@H]4Cc5ccc(O)c6c5[C@@]3(CCN4CC3CC3)[C@H]2O6)cc2ccccc21 |  | Active | Active | Active | Active |  | 10 min | Active | Active | 550.4 pmol | 10 min | Active | 24 | 23.06 pmol | Active | 
O=C(N[C@@H]1CC[C@@]2(O)[C@H]3Cc4ccc(O)c5c4[C@@]2(CCN3CC2CC2)[C@H]1O5)c1cc2cc(F)ccc2[nH]1 | <60% | Active | inactive |  |  |  | 10 min |  |  |  |  |  |  | 295 pmol | inactive | 
O=C(N[C@@H]1CC[C@@]2(O)[C@H]3Cc4ccc(O)c5c4[C@@]2(CCN3CC2CC2)[C@H]1O5)c1c[nH]c2ccccc12 | <60% |  | Active |  |  |  | 20 min |  | Active |  |  |  |  | 29.39 pmol | Active | 
COC(=O)[C@@H]1C[C@H](OC(C)=O)C(=O)[C@H]2[C@@]1(C)CC[C@H]1C(=O)O[C@H](c3ccoc3)C[C@]21C [SALVINORIN A] |  |  |  |  |  |  |  |  |  |  |  |  |  |  |  | Activity (Mus musculus [16]): Toxic
O=C(N[C@@H]1CC[C@@]2(O)[C@H]3Cc4ccc(O)c5c4[C@@]2(CCN3CC2CC2)[C@H]1O5)c1cc2ccccc2[nH]1 |  | Active | Active | Active | Active |  | 10 min | Active | Active | 1252.2 pmol | 10 min | Active | 59 | 21.27 pmol | Active | Activity [17]: inactive; ED50 (Mus musculus [18]): 29.47 pmol; Activity (Mus musculus [19]): Active; Activity (Mus musculus [20]): Dose-dependent effect; Activity (Mus musculus [21]): inactive; Ratio (Mus musculus [22]): 15; Activity (Mus musculus [23]): Non-toxic; Activity [24]: Active; Activity (Mus musculus [25]): Non-toxic; ED50 (Mus musculus [10]): 9.08 mg/kg; Activity (Mus musculus [26]): Active; Ratio ED50 (Mus musculus [27]): 9; Activity [28]: inactive; Activity [29]: Active; Activity (Mus musculus [30]): Active; Activity (Mus musculus [31]): Non-toxic; Activity [32]: Active; ED50 (Mus musculus [11]): 0.97 mg/kg
O=C(N[C@@H]1CC[C@@]2(O)[C@H]3Cc4ccc(O)c5c4[C@@]2(CCN3CC2CC2)[C@H]1O5)c1cc2cc(Cl)ccc2[nH]1 | <60% |  | Active |  |  | <60% | 20 min |  | Active |  |  |  |  |  |  | 
O=C(N[C@@H]1CC[C@@]2(O)[C@H]3Cc4ccc(O)c5c4[C@@]2(CCN3CC2CC2)[C@H]1O5)c1cc2ccccc2o1 |  | Active | Active | Active | Active |  | 10 min | Active | Active | 580.8 pmol | 10 min | Active | 3 | 191.9 pmol | Active | 
O=C(N[C@@H]1CC[C@@]2(O)[C@H]3Cc4ccc(O)c5c4[C@@]2(CCN3CC2CC2)[C@H]1O5)c1ccc2[nH]ccc2c1 | <60% |  | Active |  |  | <60% | 20 min |  | Active |  |  |  |  |  |  | 
